A short description of this data set: ABTS radical scavenging activity assessed as Trolox equivalent antioxidant capacity index. Format: physicochemical. The method, boiled down:
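ABTS radical cation generated from 7 mM ABTS in water plus potassium persulfate (final 2.45 mM), held in the dark at room temperature for 16 h, then diluted with water to A734 0.700 ± 0.020. Diluted radical mixed with compound or Trolox standard in MeOH (final 0–20 µM), kept at ambient temperature. A734 read exactly 6 min after mixing, solvent blanks included. Compounds were dosed to give 10–80% inhibition. Percent absorbance decrease was plotted against concentration and referenced to Trolox.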

For `Cc1cc(C(C)(C)C)c(O)c(C(C)(C)C)c1` [BUTYLATED HYDROXYTOLUENE], the Activity worked out at 0.8.
Under `O=C(/C=C/c1ccc(O)cc1)OCc1ccccc1O[C@@H]1O[C@H](CO)[C@@H](O)[C@H](O)[C@H]1O` [POPULOSIDE B] stands 1.13; under `O=C(/C=C/c1ccc(O)cc1)O[C@H]1[C@H](OC2CCCCC2O)O[C@H](CO)[C@@H](O)[C@@H]1O` (some centres not stated) [GRANDIDENTATIN], 1.27.
Turning to `O=C(/C=C/c1ccc(O)cc1)OCc1cc(O)ccc1O[C@@H]1O[C@H](CO)[C@@H](O)[C@H](O)[C@H]1O` [POPULOSIDE A], the Activity came out at 2.07.
As for `O=C(O)/C=C/c1ccc(O)c(O)c1` [CAFFEIC ACID], the Activity is 1.98.
Under `O=C(O[C@H]1[C@H](Oc2ccccc2COC(=O)C2(O)C=CCCC2=O)O[C@H](CO)[C@@H](O)[C@@H]1O)c1ccccc1` (some centres not stated) [TREMULACIN] stands 0.12; under `OCc1ccccc1O[C@@H]1O[C@H](CO)[C@@H](O)[C@H](O)[C@H]1O` [SALICIN], 0.21; under `O=C(/C=C/c1ccc(O)cc1)O[C@@H]1O[C@H](CO)[C@@H](O)[C@H](O)[C@H]1O`, 0.78.
The same measure for `O=C(/C=C/c1ccc(O)c(O)c1)OCc1ccccc1O[C@@H]1O[C@H](CO)[C@@H](O)[C@H](O)[C@H]1O` [POPULOSIDE]: 1.67; for `COc1cc(/C=C/C(=O)OCc2ccccc2O[C@@H]2O[C@H](CO)[C@@H](O)[C@H](O)[C@H]2O)ccc1O` [POPULOSIDE C]: 1.55.
The same measure for `O=C(OCc1cc(O)ccc1O[C@@H]1O[C@H](CO)[C@@H](O)[C@H](O)[C@H]1O)c1ccccc1` [SALIREPOSIDE]: 1.01.
For `O=C(O[C@H]1[C@H](Oc2ccccc2CO)O[C@H](CO)[C@@H](O)[C@@H]1O)c1ccccc1` [TREMULDIN], the Activity was determined as 0.24.
